Reference: article PMC12065821 (Scientific Reports, 2025)
Where a SMILES comes first, the peptide text is derived from it. Bridges are numbered along the chain shown (N, C = ends). [ ]: non-standard residue; d: D form. The star is where a group is joined. Heptanoyl(6-Me) = CC(C)CCCCC(=O)*; Dab = NCC[C@H](N)C(=O)O

Columns and labels:
rats [1] = test: Renal histological examination; format: in vivo; details: rat kidney; for maximal SQS: mean ± SD, SD
rats [2] = test: Kidney injury biomarkers: plasma CR and BUN; format: in vivo; details: rat plasma, mean ± SD
In short: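 Rats (male Sprague-Dawley) received one i.p. injection in saline, with a saline control group. Plasma came from serial heparinised jugular-vein samples, plus blood taken at sacrifice in a second cohort. Creatinine and blood urea nitrogen were measured on an automatic biochemical analyser. Peak levels and times to peak were taken from the time profiles and given as mean ± SD.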

rats [3] = test: PK-TD model, TD component; format: in vivo; details: i.p., mean ± SD
In short: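 Plasma creatinine and BUN time courses were linked to plasma colistin/colistin B through an indirect hypothetical effect compartment. K_e is the rate constant from the central to the effect compartment. The effect was linear: E = E₀ + S·C_e, with E₀ the pre-dose baseline. T_lag was calculated as 1/K_e. Fit was judged by R², AIC, BIC and visual inspection. Parameters are mean ± SD.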

[4] = Kidney PK of CMS/CMS-E2 and formed colistin/colistin B; format: in vivo, rats; details: for AUC0-inf CMS/CMS-E2 in kidneys / Tmax CMS/CMS-E2 in kidneys / t1/2 CMS/CMS-E2 in kidneys / Cmax CMS/CMS-E2 in kidneys / Tmax formed colistin/colistin B in kidneys / Cmax formed colistin/colistin B in kidneys: rat kidney cortex, LC-MS/MS; for AUC0-inf CMS/CMS-E2 in kidneys / Tmax CMS/CMS-E2 in kidneys / t1/2 CMS/CMS-E2 in kidneys / Tmax formed colistin/colistin B in kidneys: NCA; for Cmax CMS/CMS-E2 in kidneys / Cmax formed colistin/colistin B in kidneys: mean ± SD; for Kp: kidney (cortex) / plasma, colistin/colistin B
In short: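 Male Sprague-Dawley rats (300 ± 15 g) got one i.p. dose in saline. At each sampling time rats were anaesthetised with tiletamine-zolazepam (40 mg/kg) and killed, and the left kidney was frozen at −70 °C. Kidney cortex was homogenised in saline (1:10 m/v, 1% BSA). Samples went through WCX solid-phase extraction with polymyxin B1 internal standard, then LC-MS/MS. Prodrug was calculated as total (after […] sulfuric acid hydrolysis) minus free colistin/colistin B. Parameters came from non-compartmental analysis.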

[5] = PK-TD model, PK component; format: in vivo; details: rats, single i.p. CMS-E2 40 mg/kg CBA, one-compartment PK-TD model, mean ± SD
In short: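 Plasma prodrug and formed colistin/colistin B concentrations after i.p. dosing were fitted by a compartmental model. The final model used one compartment each for prodrug and formed drug, a conversion rate constant, and linear first-order total clearance from both. Fit was judged by R², AIC, BIC and visual inspection. Estimates are mean ± SD.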

rats [6] = test: Maximal tolerability dose; format: in vivo; details: intraperitoneal
[7] = Plasma PK of CMS/CMS-E2 and formed colistin/colistin B; format: in vivo, rats; details: rat plasma, LC-MS/MS, NCA, mean ± SD
In short: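 Male Sprague-Dawley rats were dosed once i.p. in saline, and serial jugular-vein blood was taken before and after dosing. Blood was heparinised (1%), spun at 4,982 × g for 10 min at 4 °C, and plasma stored at −70 °C. Plasma (40 µL) went through WCX solid-phase extraction with polymyxin B1 internal standard, then LC-MS/MS. Prodrug was total (acid-hydrolysed) minus free analyte. […] Values are mean ± SD, compared by Wilcoxon rank sum.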

rats [8] = test: Regression of kidney colistin/colistin B concentrations against CR, BUN, SQS; format: in vivo; details: 95% CI
[9] = cited from earlier work
[10] = cited from earlier work; remark: listed apart in the source
[11] = single i.p. CMS or CMS-E2 20 mg/kg CBA
[12] = single i.p. CMS-E2 40 mg/kg CBA
[13] = single i.p. CMS or CMS-E2 20 mg/kg CBA, SD
[14] = single i.p. CMS-E2 40 mg/kg CBA, SD
[15] = rats, single i.p. CMS or CMS-E2 20 mg/kg CBA

**Q.** Which results are given for Colistin B methanesulphonate [CMS-E2]?
**A.** histological lesions during the first 2 h (rats [1]; PAS stain, single i.p. CMS or CMS-E2 20 mg/kg CBA): No obvious histological lesion; maximal SQS (rats [1]; [11]): 0.667 ± 0.577; histological damage at time points other than 4 h (rats [1]; single i.p. CMS-E2 20 mg/kg CBA): no obvious damage was observed; recovery of histological damage at 24 h (rats [1]; [12]): all damage was completely recovered; maximal SQS (rats [1]; [12]): 2.33 ± 1.16; peak BUN level (rats [2]; [11]): 12.4 ± 5.21 mmol/L; peak CR level (rats [2]; [11]): 33.4 ± 3.44 µmol/L; time of peak BUN (rats [2]; [11]): 6.00 ± 0.00 h; time of peak CR level (rats [2]; [11]): 4.67 ± 1.89 h; peak BUN level (rats [2]; [12]): 23.0 ± 5.59 mmol/L; peak CR level (rats [2]; [12]): 104 ± 40.4 µmol/L; time of peak BUN (rats [2]; [12]): 11.1 ± 3.00 h; time of peak CR level (rats [2]; [12]): 8.86 ± 3.18 h; S (slope between colistin/colistin B concentration in effect compartment and CR) (rats [3]; E = E0 + S·Ce): 13.0 ± 3.52 mmol/g; Ke (rate from colistin/colistin B central compartment to effect compartment), BUN (rats [3]; indirect link PK-TD model, effect = BUN): 0.182 ± 0.164 h⁻¹; Ke (rate from colistin/colistin B central compartment to effect compartment), CR (rats [3]; indirect link PK-TD model, effect = plasma CR): 0.814 ± 0.524 h⁻¹; Tlag (lag time), BUN (rats [3]; reciprocal of Ke, effect = BUN): 11.9 ± 9.46 h; Tlag (lag time), CR (rats [3]; reciprocal of Ke, effect = plasma CR): 1.83 ± 1.05 h; AUC0-inf CMS/CMS-E2 in kidneys [4, 11]: 289 µg·h/g; Tmax CMS/CMS-E2 in kidneys [4, 11]: 2 h; t1/2 CMS/CMS-E2 in kidneys [4, 11]: 0.56 h; Cmax CMS/CMS-E2 in kidneys [4, 13]: 105 ± 25.3 µg/g; AUC0-inf CMS/CMS-E2 in kidneys [4, 12]: 2496 µg·h/g; Tmax CMS/CMS-E2 in kidneys [4, 12]: 4 h; t1/2 CMS/CMS-E2 in kidneys [4, 12]: 2.02 h; Cmax CMS/CMS-E2 in kidneys [4, 14]: 379 ± 85.5 µg/g; Kidney/plasma ratio of Cmax, CMS/CMS-E2 [4, 15]: 5.50; Kidney/plasma ratio of Cmax, CMS/CMS-E2 ([4]; rats, single i.p. CMS-E2 40 mg/kg CBA): 7.44; CLCMS/CMS-E2 (total body clearance) [5]: 0.192 ± 0.104 L/h/kg; Ka CMS/CMS-E2 (absorption rate) [5]: 0.673 ± 0.208 h⁻¹; V (volume of distribution) [5]: 0.291 ± 0.105 L/kg; maximal tolerability dose (rats [6]): 40 mg/kg CBA; AUC0-inf CMS/CMS-E2 in plasma [7, 11]: 37.2 ± 10.5 µg·h/mL; CL/F CMS/CMS-E2 [7, 11]: 0.594 ± 0.2 L/h/kg; Cmax CMS/CMS-E2 in plasma [7, 11]: 19.1 ± 4.50 µg/mL; Tmax CMS/CMS-E2 in plasma [7, 11]: 0.500 ± 0.00 h; Vd/F CMS/CMS-E2 [7, 11]: 0.464 ± 0.108 L/kg; t1/2 CMS/CMS-E2 in plasma [7, 11]: 0.573 ± 0.16 h; AUC0-inf CMS/CMS-E2 in plasma [7, 12]: 226 ± 125 µg·h/mL; CL/F CMS/CMS-E2 [7, 12]: 0.251 ± 0.154 L/h/kg; Cmax CMS/CMS-E2 in plasma [7, 12]: 50.9 ± 23.5 µg/mL; Tmax CMS/CMS-E2 in plasma [7, 12]: 1.75 ± 0.433 h; Vd/F CMS/CMS-E2 [7, 12]: 0.497 ± 0.278 L/kg; t1/2 CMS/CMS-E2 in plasma [7, 12]: 1.57 ± 0.522 h

**Q.** With `CC(C)CCCCC(=O)N[C@@H](CCN)C(=O)N[C@H](C(=O)N[C@@H](CCN)C(=O)N[C@H]1CCNC(=O)[C@H]([C@@H](C)O)NC(=O)[C@H](CCN)NC(=O)[C@H](CCN)NC(=O)[C@H](CC(C)C)NC(=O)[C@@H](CC(C)C)NC(=O)[C@H](CCN)NC1=O)[C@@H](C)O` [colistin B] ({Heptanoyl(6-Me)}-[Dab]T[Dab][Dab][Dab][dL]L[Dab][Dab]T; lactam 4-C) as the compound, how does the “regression coefficient between kidney concentration and SQS” value (rats [8]; ordered logistic regression) read?
**A.** The value was 0.03.

**Q.** What about the “regression coefficient between kidney concentration and contemporaneous BUN” value (rats [8]; simple linear regression) of the same compound?
**A.** The value was 0.08.

**Q.** And the “regression coefficient between kidney concentration and contemporaneous CR” value (rats [8]; simple linear regression)?
**A.** The value was 1.58.

**Q.** And the “clearance after the colistin sulfate” value [9]?
**A.** The value was 0.312 ± 0.024 L/h/kg.

**Q.** And the “clearance relative to colistin” value [9]?
**A.** The value was “almost half”.

**Q.** And the “clearance when administered as a single component” value [9]?
**A.** The value was 0.183 ± 0.0372 L/h/kg.

**Q.** And the Kp ([4]; male, Sprague-Dawley, rat, ip, 20 mg/kg CBA, Kidney/plasma ratio of AUC0-inf, rats, single i.p. CMS or CMS-E2 20 mg/kg CBA)?
**A.** The Kp was 19.7.

**Q.** And the Kp ([4]; male, Sprague-Dawley, rat, ip, 40 mg/kg CBA, Kidney/plasma ratio of AUC0-inf, rats, single i.p. CMS-E2 40 mg/kg CBA)?
**A.** The Kp was 39.6.

**Q.** What about the Kp ([4]; male, Sprague-Dawley, rat, ip, 40 mg/kg CBA, Kidney/plasma ratio of Cmax, rats, single i.p. CMS-E2 40 mg/kg CBA) of the same compound?
**A.** Its Kp is 20.1.

**Q.** And the tissue level at time at 8 h ([4]; male, Sprague-Dawley, rat, kidney cortex, ip, 20 mg/kg CBA, SD)?
**A.** The tissue level at time at 8 h was 4860 ± 2360 ng/g.

**Q.** What about the tissue level at time at 24 h ([4]; male, Sprague-Dawley, rat, kidney cortex, ip, 40 mg/kg CBA, SD) of the same compound?
**A.** The tissue level at time at 24 h was 11500 ± 1740 ng/g.

**Q.** What about the “Tmax formed colistin/colistin B in kidneys” value [4, 11] of the same compound?
**A.** The value was 4 h.

**Q.** What about the “Cmax formed colistin/colistin B in kidneys” value [4, 13] of the same compound?
**A.** Its value is 17.6 ± 6.79 µg/g.

**Q.** What about the “Tmax formed colistin/colistin B in kidneys” value [4, 12] of the same compound?
**A.** Its value is 10 h.

**Q.** And the “Cmax formed colistin/colistin B in kidneys” value [4, 14]?
**A.** Its value is 148 ± 32.8 µg/g.

**Q.** And the “Kidney/plasma ratio of Cmax, colistin/colistin B” value [4, 15]?
**A.** Its value is 15.4.

**Q.** And the plasma protein binding [10]?
**A.** Its plasma protein binding is 41.7 ± 12.4%.

**Q.** What about the “CLcolistin/colistin B (total body clearance)” value [5] of the same compound?
**A.** Its value is 0.113 ± 0.0485 L/h/kg.

**Q.** And the “AUC0-inf formed colistin/colistin B in plasma” value [7, 11]?
**A.** Its value is 4.14 ± 1.26 µg·h/mL.

**Q.** What about the “Cmax formed colistin/colistin B in plasma” value [7, 11] of the same compound?
**A.** Its value is 1.14 ± 0.217 µg/mL.

**Q.** And the “Tmax formed colistin/colistin B in plasma” value [7, 11]?
**A.** Its value is 1.67 ± 0.471 h.

**Q.** What about the “t1/2 formed colistin/colistin B in plasma” value [7, 11] of the same compound?
**A.** The value was 1.22 ± 0.313 h.

**Q.** And the “AUC0-inf formed colistin/colistin B in plasma” value [7, 12]?
**A.** The value was 35.5 ± 23.9 µg·h/mL.

**Q.** And the “Cmax formed colistin/colistin B in plasma” value [7, 12]?
**A.** Its value is 7.08 ± 2.77 µg/mL.

**Q.** What about the “Tmax formed colistin/colistin B in plasma” value [7, 12] of the same compound?
**A.** Its value is 4.71 ± 0.881 h.

**Q.** What about the “t1/2 formed colistin/colistin B in plasma” value [7, 12] of the same compound?
**A.** Its value is 2.13 ± 0.827 h.
